Source: paper PMC8496042 (RSC Chemical Biology, 2021)

Target: T1, PAP(248–286) (Homo sapiens, UniProt P15309)
T1 sequence (P15309 248-286): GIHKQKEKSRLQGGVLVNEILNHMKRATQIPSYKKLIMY
Assay: isothermal titration calorimetry
Assay type: binding
Outline: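 Freshly prepared monomeric peptide (600 μM) in deionized water brought to 1× PBS was titrated from the syringe into a low-volume nano-ITC cell holding the test compound (80 μM). The compound was neutralised with NaOH to physiological pH and diluted in water/PBS. Both solutions were degassed 10 min at 37 °C. Heats and enthalpies were fitted with an independent binding model.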

Kd: 8.59 µM
SMILES: O=C1O[C@H]([C@@H](O)CO)C(O)=C1O [ascorbic acid]
